Furin inhibitor – blocks human furin protease activity. purified furin, fluorogenic substrate cleavage. inhibition, % at 20 µM or 30 µM. hit rate 0.061% among 220,000; in the data active = inhibition above about 25%
FXIIa inh 1536 – blocks human coagulation factor XIIa protease activity; hit rate 0.3% among 220,000; purified FXIIa, Boc-QGR-AMC fluorogenic substrate, 2 h; inhibition, % at 5 µM; in the data active = inhibition above about 40%;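 also: 0% = enzyme with no compound and 100% = blank without enzyme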
Thrombin inh – thrombin (human) inhibition. alpha-thrombin, Boc-VPR-AMC fluorogenic substrate cleavage. inhibition, % at 5 µM. hit rate 0.26% among 220,000. AID 1046;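 active = inhibition at or above 40%; inactive = inhibition below 40%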;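 also: 0% = enzyme with no compound and 100% = wells without enzyme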
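Material: human alpha-thrombin protein; Also added: Boc-VPR-AMC substrate, 15 µM final; Timing: enzyme reaction carried out at room temperature; Signal: fluorescence, ex 355 nm, em 460 nm; Measure: % inhibition of thrombin; Controls: enzyme without compound as high, wells lacking enzyme as low.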
FXIa inh – inhibitors of human coagulation factor XIa; P03951; purified FXIa, Boc-Glu-Ala-Arg-AMC fluorogenic substrate; inhibition, % at 5 µM; hit rate 0.14% among 220,000; AID 798;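 active = inhibition of at least 40%; inactive = inhibition below 40%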;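 also: fluorescence of freed AMC excited at 355 nm; 0% = enzyme without compound and 100% = no enzyme blank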
Target sequence (P03951 19-387 limits assumed): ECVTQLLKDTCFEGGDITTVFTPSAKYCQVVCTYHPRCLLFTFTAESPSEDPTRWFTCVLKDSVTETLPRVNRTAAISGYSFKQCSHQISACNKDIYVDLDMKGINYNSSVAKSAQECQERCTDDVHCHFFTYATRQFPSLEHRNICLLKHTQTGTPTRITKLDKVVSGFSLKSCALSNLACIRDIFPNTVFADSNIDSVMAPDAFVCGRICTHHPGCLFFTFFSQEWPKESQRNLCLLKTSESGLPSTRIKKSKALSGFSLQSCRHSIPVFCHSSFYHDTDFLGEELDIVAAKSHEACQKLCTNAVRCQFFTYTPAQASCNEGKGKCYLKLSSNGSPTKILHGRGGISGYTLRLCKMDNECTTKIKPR
Target sequence (P03951 388-625 limits assumed): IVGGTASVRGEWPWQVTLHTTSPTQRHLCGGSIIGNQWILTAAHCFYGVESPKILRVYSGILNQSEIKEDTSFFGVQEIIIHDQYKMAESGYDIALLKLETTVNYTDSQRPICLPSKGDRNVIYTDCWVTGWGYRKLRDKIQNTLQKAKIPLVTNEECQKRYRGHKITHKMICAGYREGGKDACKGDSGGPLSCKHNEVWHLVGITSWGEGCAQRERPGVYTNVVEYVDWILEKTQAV
PERK inh – blocks human PERK kinase | CHO PERK-DD fusion, SEAP luminescence translation reporter | inhibition, % at 5.6 µM | Q9NZJ5 | hit rate 0.17% among 220,000 | AID 1416;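 active = inhibition above the mean inhibition of all tested compounds plus 3 SD, set separately per screening campaign, cut at about 2.9% in these data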;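 also: PERK kinase domain activated by AP20187 dimerizer at 100 nM; 0% = DMSO with dimerizer and 100% = rapamycin at 8.4 µM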
hK5 inh – kallikrein 5 (human) inhibition; Q9Y337; inhibition, % at 5 µM; recombinant hK5, fluorogenic AMC substrate cleavage; hit rate 0.59% among 210,000; AID 873;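 active = inhibition of 40% or more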;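 also: 0% = enzyme controls without compound and 100% = no-enzyme blanks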
An asterisk follows results filed as active; · = no result given. Compounds with a hit are over-represented: about 1.2% of the library has one in this group of screens.

SMILES	Furin inhibitor	FXIIa inh 1536	Thrombin inh	FXIa inh	PERK inh	hK5 inh
O=C(Nc1ccc(C2SCCS2)cc1)c1ccccc1	-24	-2	-4	-2	1	-1
COc1ccc(S(=O)(=O)Nc2ccc(CC#N)cc2)cc1	-22	34	15	7	1	43*
COc1ccccc1N1CCN(C/C(O)=C(\C#N)c2nc(-c3ccccc3)cs2)CC1	-29	43*	10	23	0	-14
S=C(Nc1ccc2[nH]ccc2c1)NC1CCCCC1	-11	3	26	-2	1	0
CN1C(=O)/C(=N/OC(=O)c2ccccc2)c2ccccc21	-22	53*	46*	47*	1	-8
CCOc1ccccc1NC(=O)C1CCCN(S(=O)(=O)c2cccc3nsnc23)C1 (stereo not given)	-12	23	11	11	-1	121*
Cc1cc2nc(/N=C(\N)NC(=O)N3c4ccccc4Sc4ccccc43)nc(C)c2cc1C	-5	7	-6	0	0	-15
CCOc1ccc(NC(=O)Cn2cncc2-c2ccc([N+](=O)[O-])cc2)cc1	-10	30	9	10	0	41*
Cc1ccc(C2CC(c3ccc(Cl)cc3)n3nc(N)nc3N2)cc1 (stereo not given)	-18	4	0	8	0	-3
O=C(Nc1ccc(N2CCCCC2)c(Cl)c1)c1ccc(N2CCOCC2)c([N+](=O)[O-])c1	-16	9	4	4	1	45*
Cc1ccc2c(C(=O)CNc3nncs3)c(C)[nH]c2c1	-21	1	-3	7	2	2
Cc1cccc(NC(=O)CC2SC(=O)N(c3ccccc3)C2=O)c1 (stereo not given)	-22	7	1	-3	2	7
CCNc1nc(NCC)nc(N(CC)C(N)=S)n1	-18	1	-5	0	-2	-5
CC1(c2ccc(Cl)cc2)NC(=O)CS1 (stereo not given)	-18	3	-19	-7	1	-4
CCOC(=O)c1cn(CC2CC2)c2cc(F)c(F)cc2c1=O	-19	2	-3	-4	1	-1
CC1CCCCN1S(=O)(=O)c1coc(C(N)=O)c1 (stereo not given)	-9	33	18	3	2	42*
O=C(Cn1cnc([N+](=O)[O-])n1)N/N=C/c1ccccc1O	-1	7	-1	2	3.4*	-116
Cc1cc(C)cc(N2C(=O)C3C4C=CC(C4)C3C2=O)c1 (stereo not given)	13	12	5	-4	0	38
O=C(CSc1nnc(COc2ccccc2)n1Cc1ccco1)c1ccc(F)cc1	-2	62*	-9	28	-1	-3
O=[N+]([O-])c1cc(S(=O)(=O)N2CCCCC2)ccc1NCCCN1CCOCC1	-18	10	-20	-6	0	-4
COC(=O)C1CCN(c2ccc(Cl)nn2)CC1	-8	10	-1	8	0	14
C=CCn1c(Cc2cccs2)nnc1SCC(=O)NCc1ccco1	-18	27	26	48*	1	17
C/C(=N/Oc1nc(C)cc(C)n1)c1ccc(Br)cc1	-16	13	11	1	-1	41*
CCOC(=O)CSc1n[nH]c(NC(=O)c2cccc(C(F)(F)F)c2)n1	-18	15	78*	-8	1	39
Nc1c(C(=O)Nc2ccccc2F)sc2nc(-c3cccnc3)ccc12	-13	6	-3	0	-2	-1
SMILES	Furin inhibitor	FXIIa inh 1536	Thrombin inh	FXIa inh	PERK inh	hK5 inh
CN(C)c1ccc(/C=N/NC(=O)c2ccn(C)n2)cc1	-13	5	0	11	3.0*	4
Cc1ccc(NC(=S)NNC(=O)c2ccco2)cc1	-21	9	-3	-6	0	-212
Cc1cc2ncn(C(=O)c3ccc4c(c3)OCO4)c2cc1C	-23	-8	41*	18	1	6
CCOc1ccc(/C=C2/SC(=S)N(n3c(C)ccc3C)C2=O)cc1	-9	4	-3	1	-1	25
CCOc1ccccc1NS(=O)(=O)c1cn(C)nc1C	-13	-2	-2	-5	2	-12
N#Cc1c(NC(=O)CCn2cnc3ccccc3c2=O)oc(-c2ccccc2)c1-c1ccccc1	28*	-1	-43	-3	0	-18
O/N=C/c1ccc2cccc(O)c2n1	-14	9	-2	1	3.7*	-11
COc1ccc(-n2c(O)c(C=Nc3ccccc3)c3ccccc3c2=O)cc1	-30	9	40*	-2	1	3
COc1cc(/C=N/n2c(-c3cc(C)[nH]n3)n[nH]c2=S)cc(OC)c1OC	-2	-1	-9	-8	0	58*
COc1ccccc1NC(=O)c1cc2ccccc2o1	-16	5	-4	-3	0	-11
Cc1ccc(C(C[N+](=O)[O-])Sc2ccc(N)cc2)cc1 (stereo not given)	-16	7	0	1	2	-1
O=C1CCN(S(=O)(=O)c2ccc(Cl)cc2)CCN1	-12	9	-1	-1	1	-3
O=C(Cn1nc(-c2ccccc2)ccc1=O)NCC1CCCO1 (stereo not given)	-27	6	2	0	1	-10
O=C(Cc1cccs1)Nc1nnc(Cc2ccccc2)s1	-25	4	-1	3	0	-83
O=C(OCC(=O)N1CCCc2ccccc21)c1cnc(Cl)c(Cl)c1	-3	5	-2	15	1	-9
CN(C)S(=O)(=O)Oc1ccsc1C(=O)Nc1ccc(Br)cc1	-21	6	-8	-3	0	-8
O=C(NC(=S)Nn1cnnc1)c1ccccc1Cl	-1	28	45*	34	1	48*
Cc1ccnn1CC(=O)N/N=C/c1cn[nH]c1-c1ccccc1	-10	7	-1	7	1	-5
O=C1c2oc3ccccc3c(=O)c2C(c2cccc(O)c2)N1CCCN1CCOCC1 (stereo not given)	-26	8	-3	1	0	-33
CCC(CO)NC1=C([N+](=O)[O-])C(=O)CC(C)(C)C1 (stereo not given)	-10	18	15	18	1	50*
O=C1/C(=C/c2ccncc2)SC(=S)N1Nc1ccccc1	3	4	-2	1	0	-1
COc1ccc(/C=N/NC(=O)CSc2n[nH]c(=O)[nH]c2=O)cc1	-18	10	-3	0	0	-7
CCOC(=O)c1cnc(-c2ccccc2)nc1Oc1ccc(Cl)c(Cl)c1	-17	5	28	7	1	65*
COC(=O)c1[nH]c2cccc(OC)c2c1NC(=O)CN1CCN(c2cccc(OC)c2)C(C)C1 (stereo not given)	-18	-1	3	-4	-2	125*
O=C(Cc1ccccc1)NN1C(=O)/C(=C/c2ccccc2C(=O)O)SC1=S	-18	13	-1	1	0	·

Screening data (PubChem BioAssay)
